Results published in ChEMBL document CHEMBL2375298, “Isolation, structure determination, and anti-HIV evaluation of tigliane-type diterpenes and biflavonoid from Stellera chamaejasme” (J Nat Prod, 2013).
Active and inactive are the calls of the source. The calls are words filed in the database; no cut-off is given here.

Legend:
[1] = system: Human immunodeficiency virus 1; assay: Antiviral activity against HIV-1 NL4-3 infected in human MT4 cells assessed as inhibition of viral replication after 4 days by ELISA; assay type: functional
Outline: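 MT4 cells infected with HIV-1 NL4-3 at MOI 0.001 in presence of graded compound concentrations; fresh medium with compound added 48 h post-infection to sustain growth. Replication measured by p24 ELISA on day 4 post-infection. EC90 (concentration inhibiting replication by 90%) calculated from dose-response.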

MT4 = assay: Cytotoxicity against human MT4 cells by CellTitre-Glo luminescent assay; assay type: cell-based
[2] = Human immunodeficiency virus 1, NL4-3, MT4, 96 h

| SMILES | EC90 [1, 2] | IC50 (MT4) | EC90 [1] |
| --- | --- | --- | --- |
| C=C(C)[C@]12C[C@@H](COC(C)=O)[C@@]34O[C@]5(O[C@@H]1[C@@H]3[C@@H]1O[C@]1(CO)[C@@H](O)[C@@]1(O)[C@H]4[C@H]([C@H](C)[C@@H]1OC(=O)c1ccccc1)[C@H](C)CCCCCC[C@H]5O)O2 | 0.0004 µM | 4.3 µM | – |
| CCCCCCCC(=O)O[C@@]12[C@H](OC(=O)c3ccccc3)[C@@H](C)[C@@]3(O)[C@H]([C@@H]1C2(C)C)[C@@H](OO)C(CO)=C[C@]1(O)C(=O)C(C)=C[C@@H]31 | 1.52 µM | 15.8 µM | – |
| CCCCC/C=C\CCC(=O)O[C@@]12[C@H](OC(=O)c3ccccc3)[C@@H](C)[C@@]3(O)[C@@H](C=C(CO)C[C@]4(O)C(=O)C(C)=C[C@@H]34)[C@@H]1C2(C)C | 0.00066 µM | 4.7 µM | – |
| CCCCCCCCCC(=O)O[C@@]12[C@H](OC(=O)c3ccccc3)[C@@H](C)[C@@]3(O)[C@H]([C@@H]1C2(C)C)[C@@H](OO)C(CO)=C[C@]1(O)C(=O)C(C)=C[C@@H]31 | 0.49 µM | 3.5 µM | – |
| COc1ccc([C@@H]2Oc3cc(O)cc(O)c3C(=O)[C@@H]2[C@H]2C(=O)c3c(O)cc(OC)cc3O[C@H]2c2ccc(OC)cc2)cc1 | – | – | inactive |
| CC/C=C\C/C=C\CCC(=O)O[C@@]12[C@H](OC(=O)c3ccccc3)[C@@H](C)[C@@]3(O)[C@@H](C=C(CO)C[C@]4(O)C(=O)C(C)=C[C@@H]34)[C@@H]1C2(C)C | 0.0068 µM | 7.8 µM | – |
| O=C(/C=C/CCc1ccccc1)c1ccccc1 | – | – | inactive |
| COc1ccc([C@@H]2Oc3cc(OC)cc(O)c3C(=O)[C@H]2[C@@H]2C(=O)c3c(O)cc(O)cc3O[C@H]2c2ccc(O)cc2)cc1 | 4.21 µM | 17.5 µM | – |
| CCCCCCCC(=O)O[C@@]12[C@H](OC(=O)c3ccccc3)[C@@H](C)[C@]3(O)[C@@H]4C=C(C)C(=O)[C@@]4(O)[C@H](O)C(CO)=C[C@H]3[C@@H]1C2(C)C | 0.0038 µM | 17.2 µM | – |
| COc1cc(/C=C/C(=O)OCCCCCCCCCCCCCCCCCCCCCC(=O)OCC(O)CO)ccc1O (configuration not stated) | – | 16.2 µM | – |
| COc1ccc([C@@H]2Oc3cc(O)cc(O)c3C(=O)[C@@H]2[C@H]2C(=O)c3c(O)cc(O)cc3O[C@H]2c2ccc(OC)cc2)cc1 | – | – | inactive |
| CCCCCCCCCC(=O)O[C@@]12[C@H](OC(=O)c3ccccc3)[C@@H](C)[C@@]3(O)[C@@H](C=C(CO)C[C@]4(O)C(=O)C(C)=C[C@@H]34)[C@@H]1C2(C)C [STELLERARIN] | 0.0005 µM | 5.1 µM | – |
| C=C(C)[C@@]12C[C@@H](COC(=O)c3ccccc3)[C@@]34OC5(O[C@@H]1[C@@H]3[C@@H]1O[C@]1(CO)[C@@H](O)[C@@]1(O)[C@H]4[C@H]([C@H](C)[C@@H]1OC(=O)c1ccccc1)[C@H](C)CCCCCC[C@H]5O)O2 [GNIDIMACRIN] | 0.0004 µM | 4.3 µM | – |
